Consider 23 sequences from the EternaBench riboswitch data.

Data set [1] relates to MS2 coat protein. The data set can be described thus: apparent Kd, MS2 coat protein; higher = weaker binding; RNA-MaP array; theophylline 2 mM where present. The essentials:
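Designs were transcribed by stalled E. coli RNA polymerase on Illumina sequencing-chip clusters. They were titrated with SNAP-549-labelled MS2 coat protein from 0.7 or 1.5 nM, doubling to 3 µM, without and then with constant ligand. Buffer: 100 mM Tris-HCl pH 7.5, 80 mM KCl, 4 mM MgCl2, BSA, DTT, yeast tRNA, Tween-20. Green signal was normalised to red-channel RNA signal and control-cluster median Fmax. Apparent Kd is the median of filtered per-cluster binding-curve fits.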

For data set [2], the system named is MS2 coat protein. The data set can be described thus: apparent Kd, MS2 coat protein; higher = weaker binding; RNA-MaP array. The essentials:
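Sequenced DNA templates on an Illumina sequencing chip were transcribed into the designed RNAs. These were incubated at room temperature in Tris-HCl pH 7.5 buffer containing KCl, MgCl2, BSA, DTT, tRNA and Tween20 with fluorescently labeled MS2 coat protein at 1.5 nM to 3 μM, with or without input ligand. Apparent Kd is the median of binding-curve fits per cluster, and designs with fewer than 10 clusters measured were excluded.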

Setting [3] is: designed as: ON switch for theophylline, no ligand.
Where [4] appears, read: ligand present: theophylline, designed as: ON switch for theophylline.
The mark [5] stands for this setting: designed as: OFF switch for theophylline, no ligand.
Where [6] appears, read: ligand present: theophylline, designed as: OFF switch for theophylline.
[7] abbreviates: designed as: ON switch for flavin mononucleotide, no ligand.
The mark [8] stands for this setting: ligand present: flavin mononucleotide, designed as: ON switch for flavin mononucleotide.
Where [9] appears, read: designed as: OFF switch for flavin mononucleotide, no ligand.
Setting [10] is: ligand present: flavin mononucleotide, designed as: OFF switch for flavin mononucleotide.

For the sequence “ACAUGAGGAUCACCCAUGUCUGCCACUGAUACCAGCGGAAGCCAACGCCCUUGGCAGCAGAACAUGAGGAUCACCCAUGUAGGCA”, the entries for the “apparent Kd” value in the data set with MS2 coat protein [1] (setting [3]) and in the data set on MS2 coat protein [1] (setting [4]) were 308 nM and 169 nM, respectively.

For the sequence “CGGUUUGUGAUGGAUACCAGCAGUGUGGCUGUUUAUCCUGACAUGAGGAUCACCCAUGUGUGCCCUUGGCAGCUGUUGUGGGCUG”, the “apparent Kd” value in the data set with MS2 coat protein [1] (setting [5]) is 76.5 nM; with MS2 coat protein [1] (setting [6]), 130 nM.

Consider “UUUGAUAGGACAGAUACCAGCGUGUUGUUGAACAUGAGGAUCACCCAUGUAGUGAUCGAGCGCCCUUGGCAGCUGGUUUGUUAGG”, for which the “apparent Kd” value came out at 382 nM in the data set on MS2 coat protein [1] (setting [3]) and 306 nM with MS2 coat protein [1] (setting [4]).

Turning to “ACACAUGAGGAUCACCCAUGUUCAAUAGAUACCAGUGAUACGGUGCACCCUUGGCAGCUGUUGCUGAGUGAUGGUUCCCUCGGAA”, the “apparent Kd” value was determined as 55.2 nM with MS2 coat protein [1] (setting [3]) and 77.7 nM in the data set on MS2 coat protein [1] (setting [4]).

For the sequence “AGCUCAUAGAGUGAUACCAGACUACAUGAGGAUCACCCAUGUUACUUUUAAAUAUCAUUUGUCCCUUGGCAGCACAUGAAGAGCA”, the entries for the “apparent Kd” value with MS2 coat protein [1] (setting [5]) and in the data set on MS2 coat protein [1] (setting [6]) were 13.6 nM and 12.7 nM, respectively.

Consider “ACAUGAGCAUCAGCCUUGUAGGAACUAGAUACCAGCCCAACAUGAGGCCCUUGGCAGCUGACAACAUGAGGAUCACCCAUGUCAC”, for which the “apparent Kd” value in the data set with MS2 coat protein [1] (setting [5]) was 36.2 nM; in the data set on MS2 coat protein [1] (setting [6]) it was 34.1 nM.

As for “AGCCCUGUACUAGAUACCAGCUACAUGAGGAUCACCCAUGUGCGUCAAGACUGACUGUGUAGCCCUUGGCAGCUACUCGCAUGUA”, the entries for the “apparent Kd” value with MS2 coat protein [1] (setting [5]) and in the data set with MS2 coat protein [1] (setting [6]) were 15.7 nM and 25.5 nM, respectively.

Take “AUUAUCAUGGUCAUUUAUAUUUCGUCAGAUACCAGACUAGAUAUAGUCCCUUGGCAGCUGUUACAUGAGGAUCACCCAUGUUAUU”: the “apparent Kd” value in the data set on MS2 coat protein [1] (setting [5]) is 124 nM; in the data set with MS2 coat protein [1] (setting [6]), 46.6 nM.

For “ACACAUGAGGAUCACCCAUGUGCAAUAGAUACCAGUGACGCGGUGCACCCUUGGCAGCUGUUGCUGAGUGAUGGUUCCCUCGGAA”, the “apparent Kd” value with MS2 coat protein [1] (setting [5]) is 36.6 nM; with MS2 coat protein [1] (setting [6]) it was 58.5 nM.

Turning to “GAGGGUGAAUCUCUGGUCCGUUUGACGGAUACCAGCGAGAGGUAUCGCCCUUGGCAGCCGACGACAUGAGGAUCACCCAUGUUAA”, the entries for the “apparent Kd” value with MS2 coat protein [1] (setting [5]) and in the data set with MS2 coat protein [1] (setting [6]) were 17.9 nM and 109 nM, respectively.

Regarding “GCACCAGGUACGGAUACCAGCUAUAGGCCCAAUGGGCGACAUGAGGAUCACCCAUGUAAUGGCCCUUGGCAGCUGUACCUGGUGC”, the “apparent Kd” value in the data set with MS2 coat protein [1] (setting [3]) stood at 88.3 nM; with MS2 coat protein [1] (setting [4]) it was 13.7 nM.

As for “GCAGAUACCAUGAGUCGACAUGAGGAUCACCCAUGUACUCCCAGAAGGAUGUACUUUGUUCAAGCAUAGGAUAUGGGCCGAACC”, the “apparent Kd” value with MS2 coat protein [2] (setting [7]) turned out to be 114 nM; in the data set with MS2 coat protein [2] (setting [8]), 56 nM.

Take “AGGUAGCGAGACUUACAUGAGGAUCACCCAUGUACCACGCGGAAGGAUAUAACGGCAGGCUUUGCUUAGAAGGUCCGCGGUACU”: the “apparent Kd” value with MS2 coat protein [2] (setting [9]) came out at 26.9 nM; in the data set on MS2 coat protein [2] (setting [10]), 20.4 nM.

As for “AGUUUUCCUGAGAAGGUGGAGGUCUUUCAUUGCCAAGGAUAUCAGACAACAAUGUAGCCCAAACAUGAGGAUCACCCAUGUCUC”, the entries for the “apparent Kd” value with MS2 coat protein [2] (setting [7]) and in the data set with MS2 coat protein [2] (setting [8]) were 70.7 nM and 42.1 nM, respectively.

“CGAAAUUCAGUAAGGAUAUUAGGAGGCUCUGCGGCUAAGAAGGUACAUGAGGAUCACCCAUGUGGCACCGCAUG”: the “apparent Kd” value came out at 7.65 nM in the data set with MS2 coat protein [2] (setting [9]) and 7.82 nM in the data set with MS2 coat protein [2] (setting [10]).

On to “GACGUGGUGAAGAAGGGCUGACGUAACCGGUGAGCAGGAUAUUCGACUCAUUAAUACAUGAGGAUCACCCAUGUUCGGUAGCGC”, for which the “apparent Kd” value in the data set with MS2 coat protein [2] (setting [9]) turned out to be 24.8 nM; with MS2 coat protein [2] (setting [10]), 68 nM.

As to “UUACGGGAAGGAUAUCAUUGAAGGUACAUGAGGAUCACCCAUGUCUGAUGCGCAUCGCCGUGAGAAGGUCCUGCUU”, the “apparent Kd” value in the data set with MS2 coat protein [2] (setting [9]) was determined as 38.2 nM; with MS2 coat protein [2] (setting [10]), 14.9 nM.

For the sequence “CAUUCUUUAGUAAGGAUAUCAACUUGUUUAUAUAAUGAGAAGGUACAUGAGGAUCACCCAUGUCUCACAUCGGU”, the “apparent Kd” value amounted to 8.72 nM with MS2 coat protein [2] (setting [9]) and 7.9 nM with MS2 coat protein [2] (setting [10]).

For “CACUGACAACGAGGAUAUGGUCGAGCCAGACAUGAGGAUCACCCAUGUAUCGAAAGCAAUAAACUCCAGAAGGCGUAACAGUUG”, the “apparent Kd” value in the data set with MS2 coat protein [2] (setting [7]) amounted to 10.4 nM; with MS2 coat protein [2] (setting [8]) it was 11.6 nM.

For the sequence “CAGCAACAAUUGGAUACCAGCCAUUACAGGUAUCAUUAUAACAUGAGGAUCACCCAUGUAGGCCCUUGGCAGCCAUUGGUGUAAG”, the results for the “apparent Kd” value in the data set with MS2 coat protein [2] (setting [5]) and in the data set with MS2 coat protein [2] (setting [6]) were 39.1 nM and 106 nM, respectively.

For “UUGUCACAUGAGGAUCACCCAUGUAAGAGAUUCCAAGGAUAUAUUAUCGGGUAAAAUGAAAUAGAAGGUGGUCAGA”, the “apparent Kd” value in the data set on MS2 coat protein [2] (setting [7]) was 90.3 nM; in the data set with MS2 coat protein [2] (setting [8]), 65.6 nM.

For the sequence “AUCGAUAAGAAGAAGGUGUGACAUGAGGAUCACCCAUGUUAUUGAACAGCACAUGAUCACAGAUACAAGGAUAUUCUACGUAUG”, the “apparent Kd” value with MS2 coat protein [2] (setting [9]) worked out at 24.4 nM; in the data set with MS2 coat protein [2] (setting [10]), 23.7 nM.

With “ACCCGCUCCUGAGGAUAUCCGGCAUGACAUGAGGAUCACCCAUGUGGGCUCGUGGAGGGAGUGCAGGAGAAGGCAGUAGGCGCU”, the “apparent Kd” value in the data set with MS2 coat protein [2] (setting [9]) was 35.7 nM; in the data set with MS2 coat protein [2] (setting [10]), 82.6 nM.

What is called apparent Kd is the concentration giving half-maximal binding under the conditions of the assay.
